Among the data in ChEMBL document CHEMBL1142492 (J Med Chem, 2008) are inhibition values, retold here.

The target in assay [1] is Tyrosine-protein kinase SYK (Homo sapiens) (UniProt P43405). The assay is described as follows: Inhibition of SYK at 3 uM.
Assay [2] concerns the target Epidermal growth factor receptor (Homo sapiens) (UniProt P04626+P00533+Q15303+P21860). As to the kind of experiment: Inhibition of EGFR S752-I759del mutant at 3 uM. Format: protein assay. The method, boiled down:
(§1)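 Single-concentration kinase panel scoring: each value is the percentage of enzyme activity remaining relative to a DMSO-only control. An activity statistically indistinct from DMSO control was scored "no hit".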

Assay [3] concerns Mast/stem cell growth factor receptor Kit (Homo sapiens), P10721 [V559D,T670I]. As to the kind of experiment: Inhibition of KIT V559D,T670I mutant at 3 uM.
Mast/stem cell growth factor receptor Kit (Homo sapiens), P10721 [V559D,T670I], sequence (P10721 whole entry V559D/T670I): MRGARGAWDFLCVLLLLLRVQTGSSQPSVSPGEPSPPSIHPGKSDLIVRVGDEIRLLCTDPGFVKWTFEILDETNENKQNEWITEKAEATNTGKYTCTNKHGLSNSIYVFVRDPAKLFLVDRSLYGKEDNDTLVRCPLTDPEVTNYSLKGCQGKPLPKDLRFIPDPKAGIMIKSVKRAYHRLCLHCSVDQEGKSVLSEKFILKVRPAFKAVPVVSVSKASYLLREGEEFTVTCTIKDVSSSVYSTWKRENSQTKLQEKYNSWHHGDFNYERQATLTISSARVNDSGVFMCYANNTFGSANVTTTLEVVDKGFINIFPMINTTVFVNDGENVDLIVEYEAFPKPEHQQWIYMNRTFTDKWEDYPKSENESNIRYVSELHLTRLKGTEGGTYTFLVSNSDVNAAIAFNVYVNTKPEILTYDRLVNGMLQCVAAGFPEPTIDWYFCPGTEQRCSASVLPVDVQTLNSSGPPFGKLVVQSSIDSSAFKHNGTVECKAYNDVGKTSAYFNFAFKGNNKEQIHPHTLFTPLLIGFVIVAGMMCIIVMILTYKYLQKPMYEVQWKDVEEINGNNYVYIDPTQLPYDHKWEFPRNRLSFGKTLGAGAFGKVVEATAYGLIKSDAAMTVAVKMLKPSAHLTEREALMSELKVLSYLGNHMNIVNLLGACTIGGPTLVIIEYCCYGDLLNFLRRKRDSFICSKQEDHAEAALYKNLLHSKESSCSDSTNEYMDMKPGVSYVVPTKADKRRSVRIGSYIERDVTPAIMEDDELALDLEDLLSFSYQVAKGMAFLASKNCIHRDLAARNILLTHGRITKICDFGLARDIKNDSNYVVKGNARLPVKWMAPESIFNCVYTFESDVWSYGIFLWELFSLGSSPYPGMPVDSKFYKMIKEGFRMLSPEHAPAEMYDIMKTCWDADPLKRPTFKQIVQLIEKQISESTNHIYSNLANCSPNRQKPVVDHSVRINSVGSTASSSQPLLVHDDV
The target in assay [4] is Inhibitor of nuclear factor kappa-B kinase subunit beta (Homo sapiens) (UniProt O14920). As to the kind of experiment: Inhibition of IKK-beta at 3 uM.
Inhibitor of nuclear factor kappa-B kinase subunit beta (Homo sapiens), sequence (O14920 whole entry): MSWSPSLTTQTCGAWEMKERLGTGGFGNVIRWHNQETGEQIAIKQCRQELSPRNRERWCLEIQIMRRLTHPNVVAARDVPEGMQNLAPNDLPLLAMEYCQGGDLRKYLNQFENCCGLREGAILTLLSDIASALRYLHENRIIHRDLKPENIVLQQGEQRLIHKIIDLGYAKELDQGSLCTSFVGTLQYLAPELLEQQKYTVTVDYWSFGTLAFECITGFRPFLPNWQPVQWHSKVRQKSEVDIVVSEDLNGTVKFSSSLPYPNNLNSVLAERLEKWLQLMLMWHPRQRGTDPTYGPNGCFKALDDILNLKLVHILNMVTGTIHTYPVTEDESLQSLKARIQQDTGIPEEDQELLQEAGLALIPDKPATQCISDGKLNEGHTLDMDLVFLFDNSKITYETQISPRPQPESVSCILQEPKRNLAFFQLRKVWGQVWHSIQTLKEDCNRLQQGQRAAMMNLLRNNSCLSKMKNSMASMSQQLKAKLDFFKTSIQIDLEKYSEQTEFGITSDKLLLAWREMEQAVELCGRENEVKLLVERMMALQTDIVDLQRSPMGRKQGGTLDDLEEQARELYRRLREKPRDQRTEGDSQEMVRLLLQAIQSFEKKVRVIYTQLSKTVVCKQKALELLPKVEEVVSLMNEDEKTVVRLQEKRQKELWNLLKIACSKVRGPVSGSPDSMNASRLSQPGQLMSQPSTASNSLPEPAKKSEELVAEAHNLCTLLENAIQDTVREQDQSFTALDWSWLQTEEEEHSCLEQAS
In assay [5] the target is MAP/microtubule affinity-regulating kinase 4 (Homo sapiens) (UniProt Q96L34). As to the kind of experiment: Inhibition of MARK4 at 3 uM.
For assay [6], the target named is Hepatocyte growth factor receptor (Homo sapiens) (UniProt P08581). The assay is described as follows: Inhibition of MET at 3 uM.
Hepatocyte growth factor receptor (Homo sapiens), sequence (P08581 whole entry): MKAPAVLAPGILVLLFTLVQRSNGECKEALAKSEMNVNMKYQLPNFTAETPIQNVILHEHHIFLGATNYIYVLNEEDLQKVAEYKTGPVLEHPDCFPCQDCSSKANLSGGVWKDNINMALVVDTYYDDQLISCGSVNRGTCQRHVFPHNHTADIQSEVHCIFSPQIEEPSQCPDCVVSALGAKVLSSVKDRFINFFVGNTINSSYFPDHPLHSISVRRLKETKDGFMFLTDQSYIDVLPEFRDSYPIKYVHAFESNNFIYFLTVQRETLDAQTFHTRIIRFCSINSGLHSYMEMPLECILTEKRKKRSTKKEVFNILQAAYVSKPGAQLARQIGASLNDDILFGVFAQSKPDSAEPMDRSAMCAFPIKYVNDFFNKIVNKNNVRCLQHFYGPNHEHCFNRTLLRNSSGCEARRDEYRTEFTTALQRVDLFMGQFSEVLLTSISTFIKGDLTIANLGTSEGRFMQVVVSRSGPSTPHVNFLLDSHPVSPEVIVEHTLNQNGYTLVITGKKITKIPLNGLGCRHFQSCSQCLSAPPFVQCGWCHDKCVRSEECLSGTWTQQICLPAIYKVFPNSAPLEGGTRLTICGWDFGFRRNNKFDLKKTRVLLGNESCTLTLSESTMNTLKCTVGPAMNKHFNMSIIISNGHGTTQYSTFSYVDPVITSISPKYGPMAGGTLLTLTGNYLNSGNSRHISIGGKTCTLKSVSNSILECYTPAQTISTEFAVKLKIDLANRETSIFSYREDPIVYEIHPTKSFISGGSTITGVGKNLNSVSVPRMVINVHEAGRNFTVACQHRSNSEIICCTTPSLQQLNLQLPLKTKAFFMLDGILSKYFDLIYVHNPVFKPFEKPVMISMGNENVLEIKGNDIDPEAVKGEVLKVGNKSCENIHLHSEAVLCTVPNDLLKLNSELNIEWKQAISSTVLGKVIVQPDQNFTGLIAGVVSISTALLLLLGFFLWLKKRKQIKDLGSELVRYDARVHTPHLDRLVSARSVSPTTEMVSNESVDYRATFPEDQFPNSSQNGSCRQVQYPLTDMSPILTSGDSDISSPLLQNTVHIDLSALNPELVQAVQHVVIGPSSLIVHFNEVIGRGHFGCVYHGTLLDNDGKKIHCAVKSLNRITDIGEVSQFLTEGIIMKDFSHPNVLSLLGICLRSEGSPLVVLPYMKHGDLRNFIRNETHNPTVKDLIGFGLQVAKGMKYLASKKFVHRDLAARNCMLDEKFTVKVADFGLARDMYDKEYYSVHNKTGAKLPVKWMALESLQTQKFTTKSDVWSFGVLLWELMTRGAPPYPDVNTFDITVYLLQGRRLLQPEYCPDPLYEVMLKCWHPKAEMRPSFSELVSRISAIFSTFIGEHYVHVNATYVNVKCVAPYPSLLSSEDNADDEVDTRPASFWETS
Assay [7] addresses Interferon-induced, double-stranded RNA-activated protein kinase (Homo sapiens) (UniProt P19525). The assay is described as follows: Inhibition of PRKR at 3 uM.
The test system of assay [8] is Proto-oncogene tyrosine-protein kinase receptor Ret (Homo sapiens), P07949 [M918T]. The assay is described as follows: Inhibition of RET M918T mutant at 3 uM.
The target in assay [9] is Receptor-interacting serine/threonine-protein kinase 2 (Homo sapiens) (UniProt O43353). The assay is described as follows: Inhibition of RIPK2 at 3 uM.
The target in assay [10] is Glutamate NMDA receptor (Rattus norvegicus) (UniProt P35439+Q00959+Q00960+Q00961+Q62645+Q8VHN2+Q9R1M7). As to the kind of experiment: Displacement of glycine from rat NMDA receptor at 3 uM. Format: protein-complex assay. An outline of the steps: (§2)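 Counter-screen binding/enzyme panel at single 3 μM, n=2; results as percent inhibition. Species per target as listed (rat NMDA, GABAA sites; human receptors, transporters; rabbit ACE).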

Assay [11] has as its target Histamine H1 receptor (Homo sapiens) (UniProt P35367). As to the kind of experiment: Inhibition of human histamine H1 receptor at 3 uM.
Assay [12] deals with Histamine H2 receptor (Homo sapiens) (UniProt P25021). The assay is described as follows: Inhibition of human histamine H2 receptor at 3 uM. The method, boiled down: as §2
Assay [13] relates to Tyrosine-protein kinase ABL1 (Homo sapiens), P00519 [Q252H]. As to the kind of experiment: Inhibition of ABL1 Q252H mutant at 3 uM.
For assay [14], the target named is RAC-beta serine/threonine-protein kinase (Homo sapiens) (UniProt P31751). The assay is described as follows: Inhibition of AKT2 at 3 uM.
RAC-beta serine/threonine-protein kinase (Homo sapiens), sequence (P31751 whole entry): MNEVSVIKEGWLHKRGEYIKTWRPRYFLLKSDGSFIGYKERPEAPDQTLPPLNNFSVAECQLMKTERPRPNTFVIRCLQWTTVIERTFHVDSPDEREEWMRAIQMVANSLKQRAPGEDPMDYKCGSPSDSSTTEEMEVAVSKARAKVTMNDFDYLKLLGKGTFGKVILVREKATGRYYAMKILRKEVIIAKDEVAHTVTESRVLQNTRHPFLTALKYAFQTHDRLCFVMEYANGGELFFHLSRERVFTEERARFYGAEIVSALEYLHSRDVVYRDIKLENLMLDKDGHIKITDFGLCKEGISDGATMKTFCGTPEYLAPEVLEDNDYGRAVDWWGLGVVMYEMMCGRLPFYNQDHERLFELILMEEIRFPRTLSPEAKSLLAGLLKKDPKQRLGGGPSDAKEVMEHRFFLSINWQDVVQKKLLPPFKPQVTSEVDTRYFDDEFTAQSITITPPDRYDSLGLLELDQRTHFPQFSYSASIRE
The target in assay [15] is 5'-AMP-activated protein kinase catalytic subunit alpha-2 (Homo sapiens) (UniProt P54646). As to the kind of experiment: Inhibition of AMPKalpha2 at 3 uM.
Assay [16] addresses Aurora kinase A (Homo sapiens) (UniProt O14965). As to the kind of experiment: Inhibition of AURKA at 3 uM.
For assay [17], the target named is Cyclin-dependent kinase-like 2 (Homo sapiens) (UniProt Q92772). The assay is described as follows: Inhibition of CDKL2 at 3 uM.
In assay [18] the target is Macrophage colony-stimulating factor 1 receptor (Homo sapiens) (UniProt P07333). The assay is described as follows: Inhibition of CSF1R at 3 uM.
Assay [19] deals with Ephrin type-B receptor 2 (Homo sapiens) (UniProt P29323). The assay is described as follows: Inhibition of EPHB2 at 3 uM. The method, boiled down:
as §1

Assay [20] concerns the target Receptor tyrosine-protein kinase erbB-2 (Homo sapiens) (UniProt P04626). As to the kind of experiment: Inhibition of ERBB2 at 3 uM. An outline of the steps:
as §1

For the next assay, the species on record is Homo sapiens. The conditions noted are these: 3 uM.

In general, inhibition refers to the change of the read-out against control, counted positive when it falls.

Ephrin type-B receptor 2 (Homo sapiens), sequence (P29323 whole entry): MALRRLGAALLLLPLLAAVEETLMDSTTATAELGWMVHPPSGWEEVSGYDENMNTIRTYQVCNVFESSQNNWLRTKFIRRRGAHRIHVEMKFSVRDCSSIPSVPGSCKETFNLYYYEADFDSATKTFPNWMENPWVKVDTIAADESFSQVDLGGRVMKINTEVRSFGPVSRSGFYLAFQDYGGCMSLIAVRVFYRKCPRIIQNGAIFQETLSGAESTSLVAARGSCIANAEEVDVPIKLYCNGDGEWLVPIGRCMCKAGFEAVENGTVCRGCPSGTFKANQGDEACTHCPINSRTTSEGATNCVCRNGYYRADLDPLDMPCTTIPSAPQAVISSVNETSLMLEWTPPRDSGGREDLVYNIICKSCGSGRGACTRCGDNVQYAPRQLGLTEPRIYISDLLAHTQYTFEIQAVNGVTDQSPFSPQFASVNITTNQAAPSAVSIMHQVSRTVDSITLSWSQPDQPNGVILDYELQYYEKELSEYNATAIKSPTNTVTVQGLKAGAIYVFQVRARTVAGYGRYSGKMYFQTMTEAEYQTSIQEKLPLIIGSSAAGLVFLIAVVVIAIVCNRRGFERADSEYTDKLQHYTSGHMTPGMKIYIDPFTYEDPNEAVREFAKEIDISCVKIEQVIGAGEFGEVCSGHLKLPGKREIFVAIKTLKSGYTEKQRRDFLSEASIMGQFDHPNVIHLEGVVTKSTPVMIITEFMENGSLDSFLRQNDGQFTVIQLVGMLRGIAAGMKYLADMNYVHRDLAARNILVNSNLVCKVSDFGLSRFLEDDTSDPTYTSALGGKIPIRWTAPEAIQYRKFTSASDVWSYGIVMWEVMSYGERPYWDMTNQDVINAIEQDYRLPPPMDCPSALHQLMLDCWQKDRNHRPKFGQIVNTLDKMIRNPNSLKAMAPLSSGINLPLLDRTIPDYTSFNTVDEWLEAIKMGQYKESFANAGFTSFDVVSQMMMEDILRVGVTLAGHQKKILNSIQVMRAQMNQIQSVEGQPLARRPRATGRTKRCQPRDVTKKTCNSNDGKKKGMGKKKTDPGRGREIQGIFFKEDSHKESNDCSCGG
Aurora kinase A (Homo sapiens), sequence (O14965 whole entry): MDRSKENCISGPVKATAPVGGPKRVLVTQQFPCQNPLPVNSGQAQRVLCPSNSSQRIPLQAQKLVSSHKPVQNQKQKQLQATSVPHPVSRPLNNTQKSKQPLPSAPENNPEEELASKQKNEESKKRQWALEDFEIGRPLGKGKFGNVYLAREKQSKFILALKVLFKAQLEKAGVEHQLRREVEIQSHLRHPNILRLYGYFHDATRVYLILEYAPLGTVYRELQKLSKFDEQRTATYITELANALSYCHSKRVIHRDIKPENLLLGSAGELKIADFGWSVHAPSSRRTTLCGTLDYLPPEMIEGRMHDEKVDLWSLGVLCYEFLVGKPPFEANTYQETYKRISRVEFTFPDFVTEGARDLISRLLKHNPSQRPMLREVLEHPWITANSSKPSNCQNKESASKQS

For the compound `CN(C)CCOc1cc(-c2cn[nH]c2)ccc1NC(=O)C1COc2ccccc2O1` (stereo unspecified) [SR-3677], the inhibition in [1], in assay [2], in assay [3], in [4], in assay [5] and in assay [6] was less than 10% throughout. Further, the inhibition in assay [7] was less than 10%; in assay [8] it was less than 10%; in assay [9], less than 10%; in assay [10] it was -10%; in assay [11] it was 7%; in [12], 1%. In addition, the inhibition in assay [13], in assay [14], in assay [15], in assay [16], in assay [17] and in assay [18] was less than 10% throughout. Further, the inhibition in [19] is less than 10%; in assay [20] it was less than 10%; in the assay filed under Homo sapiens, 12%.
